Data: ChEMBL document CHEMBL4480384, “Benzo[d]thiazol-2(3H)-ones as new potent selective CB2 agonists with anti-inflammatory properties” (Eur J Med Chem, 2019)
≈ marks a conversion by molar mass, not a printed value.

Tests used:
Cannabinoid receptor 1 [1] = target: T1, Cannabinoid receptor 1 (Homo sapiens, UniProt P21554); test: Agonist activity at human CB1 receptor
Cannabinoid receptor 2 [2] = target: T2, Cannabinoid receptor 2 (Homo sapiens, UniProt P34972); test: Agonist activity at human CB2 receptor
Cannabinoid receptor 1 [3] = target: T1, Cannabinoid receptor 1; test: Displacement of [3H]-CP-55940 from human CB1 receptor expressed in CHO cell membranes after 1 hr by beta-counting analysis
Cannabinoid receptor 2 [4] = target: T2, Cannabinoid receptor 2; test: Displacement of [3H]-CP-55940 from human CB2 receptor expressed in CHO cell membranes after 1 hr by beta-counting analysis
Homo sapiens = species on record: Homo sapiens; test: Selectivity index, ratio of Ki for human CB1 receptor expressed in CHO cell membranes to Ki for human CB2 receptor expressed in CHO cell membranes; format: cell-based
Cannabinoid receptor 2 [5] = target: T2, Cannabinoid receptor 2; test: Displacement of [3H]-CP-55940 from human CB2 receptor expressed in CHO cell membranes at 10 uM after 1 hr by beta-counting analysis
How it was run: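 Competition binding to hCB2-CHO membranes (40 μg) with [3H]-CP-55,940 1 nM in Tris-HCl/MgCl2/EDTA/0.5% BSA buffer, pH 7.4, 1 h at 30°C. Final DMSO was below 0.1%. Filtration on GF/B, then β-count; HU-210 10 µM defined nonspecific binding. Compounds were first screened at 10 μM.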

Cannabinoid receptor 2 [6] = target: T2, Cannabinoid receptor 2; test: Agonist activity at human CB2 receptor expressed in CHO cell membranes assessed as [35S]GTPgammaS binding after 1 hr by beta-counting analysis relative to control; format: functional
How it was run: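 Membranes from hCB2-CHO cells, 40 μg protein, in 50 mM Tris-HCl, 3 mM MgCl2, 1 mM EDTA, 100 mM NaCl, 0.1% BSA, pH 7.4, with 20 μM GDP. [35S]-GTPγS was 0.05 nM final, 1 h at 30°C. Filtration on GF/B, then β-counting. Nonspecific binding was set with 100 μM Gpp(NH)p.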

Cannabinoid receptor 2 [7] = target: T2, Cannabinoid receptor 2; test: Agonist activity at human CB2 receptor expressed in CHO cell membranes assessed as [35S]GTPgammaS binding after 1 hr by beta-counting analysis; format: functional
HT-29 = test: Cytotoxicity against human HT-29 cells at 10 uM after 72 hrs by MTS assay relative to control; format: cell-based; conditions: ht-29, 72 h
How it was run: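 HT29 cells were grown in DMEM-Glutamax with 10% FBS at 37°C and 5% CO2. They were seeded at 3000 cells/well in triplicate and allowed 24 h. Compounds were added at 10 μM with DMSO below 0.1%, for 72 h. Read-out was the MTS colorimetric test, given as % proliferation inhibition from ≥4 experiments in duplicate.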

[8] = Protein binding in human plasma after 4 hrs by equilibrium dialysis method; format: ADME, cell-free; conditions: read-out: PPB (converted)
How it was run: (§1)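 Human plasma protein binding was measured by equilibrium dialysis, 4 h at 37°C. Both % bound and % recovery were reported.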

Mus musculus [9] = test: Anti-inflammatory activity in C57BL6 mouse model of DSS-induced acute colitis assessed Sod2 mRNA expression at 10 mg/kg, ip measured on day 9 (reference value: 2 +/- 0.4 a.u.); format: functional
How it was run: (§2)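 Colons came from DSS-colitis C57BL6 mice dosed ip at 10 mg/kg daily in hydroxypropyl-β-cyclodextrin, or given vehicle. Total RNA was extracted and reverse-transcribed. Sod2 and iNos mRNA were measured by SYBR Green RT-qPCR against the PolR2A reference gene. Mean ± SEM, n = 10, Mann-Whitney U test.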

[10] = Permeability of the compound across basolateral side to apical side in human Caco2 after 60 mins; format: ADME, cell-based; conditions: Caco-2, read-out: permeability
How it was run: (§3)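 Caco-2 monolayers were dosed apical-to-basolateral and basolateral-to-apical, pH 6.5/7.4, at 37°C. Samples were taken at 0 and 60 min, and permeability reported in 10^-6 cm/s.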

[11] = Aqueous solubility of compound in stimulated intestinal fluid after 24 hrs by shake-flask method; format: physicochemical; conditions: simulated intestinal fluid
How it was run: (§4)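 Solubility was measured by shake-flask for 24 h at room temperature in PBS pH 7.4, simulated gastric fluid or simulated intestinal fluid.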

Mus musculus [12] = test: Anti-inflammatory activity in C57BL6 mouse model of DSS-induced acute colitis assessed colon weight/size ratio at 10 mg/kg, ip measured on day 9 (reference value: 0.050 +/- 0.0014); format: functional
[13] = Protein binding in human plasma assessed as drug recovery after 4 hrs by equilibrium dialysis method; format: ADME, cell-free; conditions: read-out: Drug recovery; how it was run: as §1
[14] = Half life in human liver microsomes at 0.1 mg/ml after 60 mins; format: ADME, Microsome
How it was run: (§5)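 Incubation with human liver microsomes at 0.1 mg/mL, 37°C, sampled at 0 and 60 min. Outputs were % remaining at 60 min, half-life and intrinsic clearance in μL/min/mg.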

[15] = Aqueous solubility of compound in pH 7.4 PBS after 24 hrs by shake-flask method; format: physicochemical; how it was run: as §4
[16] = Stability in human liver microsomes assessed as compound remaining at 0.1 mg/ml after 60 mins; format: ADME, Microsome; conditions: read-out: Stability; how it was run: as §5
[17] = Intrinsic clearance in human liver microsomes at 0.1 mg/ml after 60 mins; format: ADME, Microsome; conditions: read-out: CLH; how it was run: as §5
[18] = Permeability of the compound across apical side to basolateral side in human Caco2 after 60 mins; format: ADME, cell-based; conditions: Caco-2, read-out: permeability; how it was run: as §3
[19] = Efflux ratio of permeability in human Caco2 after 60 mins; format: ADME, cell-based; conditions: Caco-2
How it was run: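 Run by a contract lab. Compound incubated with the Caco-2 cell line at 37 °C, pH 6.5/7.4, sampled at 0 and 60 min. Apparent permeability measured A-B and B-A, and the efflux ratio taken as (B-A)/(A-B).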

[20] = Aqueous solubility of compound in stimulated gastric fluid after 24 hrs by shake-flask method; format: physicochemical; conditions: simulated gastric fluid; how it was run: as §4
Mus musculus [21] = test: Anti-inflammatory activity in C57BL6 mouse model of DSS-induced acute colitis assessed as body weight change at 10 mg/kg, ip measured on day 9 (reference value: 79.5 +/- 1.8%); format: functional
Mus musculus [22] = test: Anti-inflammatory activity in C57BL6 mouse model of DSS-induced acute colitis assessed reduction in MPO activity at 10 mg/kg, ip measured on day 9 relative to control; format: functional; conditions: 216 h
How it was run: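 DSS-colitis C57BL6 mice were dosed ip at 10 mg/kg daily in hydroxypropyl-β-cyclodextrin, against vehicle controls. Colon was homogenised in phosphate buffer pH 6.0 with 0.5% hexadecyltrimethyl ammonium, then sonicated and freeze-thawed. Supernatant was reacted with o-dianisidine 1 mg/ml and H2O2 0.0005%, and OD read at 450 nm. Results were normalised to Bradford protein; n = 10.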

Mus musculus [23] = test: Anti-inflammatory activity in C57BL6 mouse model of DSS-induced acute colitis assessed iNos mRNA expression at 10 mg/kg, ip measured on day 9 (reference value: 1 +/- 0.2 a.u.); format: functional; how it was run: as §2

T2 sequence (P34972 whole entry): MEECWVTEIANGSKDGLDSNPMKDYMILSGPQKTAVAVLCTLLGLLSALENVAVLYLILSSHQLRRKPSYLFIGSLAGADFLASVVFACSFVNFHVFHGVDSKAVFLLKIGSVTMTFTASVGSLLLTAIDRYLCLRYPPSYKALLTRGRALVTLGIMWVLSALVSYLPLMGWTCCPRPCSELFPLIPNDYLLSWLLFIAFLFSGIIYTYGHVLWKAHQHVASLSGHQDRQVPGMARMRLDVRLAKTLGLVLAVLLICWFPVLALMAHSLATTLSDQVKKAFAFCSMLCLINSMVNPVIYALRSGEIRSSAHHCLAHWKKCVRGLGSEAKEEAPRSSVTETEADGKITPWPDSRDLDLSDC
T1 sequence (P21554 whole entry): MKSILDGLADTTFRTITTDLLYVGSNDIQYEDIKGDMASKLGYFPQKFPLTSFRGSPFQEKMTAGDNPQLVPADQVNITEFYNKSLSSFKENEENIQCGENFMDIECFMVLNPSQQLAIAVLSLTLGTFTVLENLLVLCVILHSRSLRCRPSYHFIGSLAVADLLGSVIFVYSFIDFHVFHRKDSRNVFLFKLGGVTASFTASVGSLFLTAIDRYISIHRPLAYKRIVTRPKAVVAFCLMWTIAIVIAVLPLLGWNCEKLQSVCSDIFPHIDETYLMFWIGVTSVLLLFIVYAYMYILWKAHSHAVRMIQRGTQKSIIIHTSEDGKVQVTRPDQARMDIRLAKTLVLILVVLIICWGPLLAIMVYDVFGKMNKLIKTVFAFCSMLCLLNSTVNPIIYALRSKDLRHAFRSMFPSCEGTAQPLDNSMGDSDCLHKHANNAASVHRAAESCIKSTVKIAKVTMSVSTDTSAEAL

Row | Compound | Ki (Cannabinoid receptor 1 [3]) | Ki (Cannabinoid receptor 2 [4]) | Ratio Ki (Homo sapiens) | inhibition (Cannabinoid receptor 2 [5]) | further results
1 | CC(C)(C)NC(=O)c1nn(-c2ccc(F)cc2F)c2c1[C@H]1CC[C@@H]2C1 [TEDALINAB] |  |  |  |  | Ki (Cannabinoid receptor 1 [1]): 985 nM; Ki (Cannabinoid receptor 2 [2]): 11.8 nM
2 | CCCC(C)(C)c1ccc2c(c1)OC(C)(C)[C@@H]1CC=C(C)C[C@@H]21 | > 1000 nM | 8 nM | > 125 |  | 
3 | CCCCCn1c(=O)oc2cc(C(=O)C3C(C)(C)C3(C)C)ccc21 |  | > 1000 nM |  | > 60% | 
4 | Cc1c(C(=O)c2cccc3ccccc23)c2cccc3c2n1[C@H](CN1CCOCC1)CO3 |  |  |  |  | Emax (Cannabinoid receptor 2 [6]): 181%
5 | CCCCCn1c(=O)sc2ccc(C(=O)C34CC5CC(CC(C5)C3)C4)cc21 |  | 526 nM |  | > 60% | 
6 | CCCCCn1c(=O)sc2ccc(C(=O)C3C(C)(C)C3(C)C)cc21 |  | > 1000 nM |  | > 60% | 
7 | CCCCCn1c(=O)sc2cc(C(=O)C3CCCCC3)ccc21 | > 1000 nM | 49.5 nM | > 20 | > 60% | EC50 (Cannabinoid receptor 2 [7]): 41.5 nM; Emax (Cannabinoid receptor 2 [6]): 178%; Activity (HT-29): 67%
8 | CCCCCCn1c(=O)sc2cc(C(=O)C34CC5CC(CC(C5)C3)C4)ccc21 | 903 nM | 39 nM | 23 | > 60% | EC50 (Cannabinoid receptor 2 [7]): 32.8 nM; Emax (Cannabinoid receptor 2 [6]): 169%; Activity (HT-29): 0%
9 | CCCCCn1c(=O)sc2cc(C(=O)c3ccccc3)ccc21 |  | > 1000 nM |  | > 60% | 
10 | CCCCCn1c(=O)sc2cc(/C(=N\OC)C34CC5CC(CC(C5)C3)C4)ccc21 |  | 438 nM |  | > 60% | 
11 | CCCCCn1c(=O)oc2cc(C(=O)C3CCCCC3)ccc21 |  | > 1000 nM |  | > 60% | 
12 | CCCCCn1c(=O)sc2cc(/C(=N\O)C34CC5CC(CC(C5)C3)C4)ccc21 | > 1000 nM | 251 nM | > 4 | > 60% | 
13 | CCCCCn1c(=O)sc2cc(NC(=O)C34CC5CC(CC(C5)C3)C4)ccc21 |  | > 1000 nM |  | > 60% | 
14 | CCCCCn1c(=O)sc2cc(C(=O)C3CCCC3)ccc21 | > 1000 nM | 210 nM | > 5 | > 60% | 
15 | CCCCn1c(=O)sc2cc(C(=O)C34CC5CC(CC(C5)C3)C4)ccc21 | 780 nM | 26 nM | 30 | > 60% | EC50 (Cannabinoid receptor 2 [7]): 150 nM; Emax (Cannabinoid receptor 2 [6]): 152%; Activity (HT-29): 0%
16 | CCCCCn1c(=O)sc2cc(C(=O)NC34CC5CC(CC(C5)C3)C4)ccc21 |  | > 1000 nM |  | > 60% | 
17 | CCCCCn1c(=O)sc2cc(C(=O)C3C(C)(C)C3(C)C)ccc21 |  | > 1000 nM |  | > 60% | 
18 | CCCCCn1c(=O)sc2cc(C(O)C34CC5CC(CC(C5)C3)C4)ccc21 (stereo not given) | > 1000 nM | 272 nM | > 4 | > 60% | 
19 | CCS(=O)(=O)Nc1ccc2c(c1)nc(C(C)(C)C)n2CC1CCC(F)(F)CC1 |  |  |  |  | Ki (Cannabinoid receptor 1 [1]): 11.7 nM; Ki (Cannabinoid receptor 2 [2]): 0.87 nM
20 | CC(C)n1c(=O)sc2cc(C(=O)C34CC5CC(CC(C5)C3)C4)ccc21 | > 1000 nM | 281 nM | > 4 | > 60% | 
21 | CCCCCn1c(=O)sc2cc(C(OC)C34CC5CC(CC(C5)C3)C4)ccc21 (stereo not given) | > 1000 nM | 344 nM | > 3 | > 60% | 
22 | CCCCCn1c(=O)oc2cc(C(=O)C34CC5CC(CC(C5)C3)C4)ccc21 |  | > 1000 nM |  | > 60% | 
23 | CC(Cn1c(=O)sc2cc(C(=O)C34CC5CC(CC(C5)C3)C4)ccc21)N(C)C (stereo not given) |  | 506 nM |  | > 60% | 
24 | CCCCCn1c(=O)sc2cc(CC34CC5CC(CC(C5)C3)C4)ccc21 | 593 nM | 144 nM | 4 | > 60% | 
25 | CCCCCn1c(=O)sc2ccc(C(=O)C3CCCCC3)cc21 |  | > 1000 nM |  | > 60% | 
26 | CCCCCn1c(=O)sc2cc(C(=O)C34CC5CC(CC(C5)C3)C4)ccc21 | 627 nM | 13.5 nM | 46 | > 60% | fraction unbound at 4 h [8]: 0.11; Activity (Mus musculus [9]): 1.2 a.u.; Papp B→A at 1 h [10]: 1.3 ×10⁻⁶ cm/s; solubility thermodynamic at 24 h [11]: 107 µM (≈ 41.2 µg/mL); EC50 (Cannabinoid receptor 2 [7]): 41.9 nM; Ratio (Mus musculus [12]): 0.044; Emax (Cannabinoid receptor 2 [6]): 157%; recovery at 4 h [13]: 100%; half-life [14]: 48 min; Activity (HT-29): 0%; solubility thermodynamic at 24 h [15]: 1 µM (≈ 0.384 µg/mL); remaining at 1 h [16]: 43%; microsomal CLint [17]: 146 µL/min/mg; Papp A→B at 1 h [18]: 1.8 ×10⁻⁶ cm/s; efflux ratio at 1 h [19]: 0.7; solubility thermodynamic at 24 h [20]: 183 µM (≈ 70.3 µg/mL); Activity (Mus musculus [21]): 85.9%; inhibition in vivo at 10 mg/kg (Mus musculus [22]): 43%; Activity (Mus musculus [23]): 0.4 a.u.
